Data from ChEMBL document CHEMBL1128337, “Synthesis and cytotoxic activity of 6-vinyl- and 6-ethynyluridine and 8-vinyl-and 8-ethynyladenosine” (J Med Chem, 1995).

How the values were obtained:
Assay type in all cases: functional, cell-based
FM3A = assay: Compound was tested for the inhibition of murine mammary carcinoma FM3A cell proliferation; settings: Mus musculus
In short: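 FM3A cells in Eagle's minimal essential medium with 10% fetal calf serum, 2 mM L-glutamine, 0.075% NaHCO3. Seeded 5 × 10⁴ cells/well (200 μL) with varying compound concentrations and incubated 48 h at 37 °C, humidified CO2 atmosphere. Cell number from Coulter counter. IC50 = concentration reducing viable cells by 50%.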

L1210 = assay: Compound was tested for the inhibition of murine leukemia L1210 cell proliferation; settings: Mus musculus
In short: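 L1210 cells maintained in Eagle's minimal essential medium with 10% fetal calf serum, 2 mM L-glutamine, 0.075% NaHCO3. Exposed to varying compound concentrations at 5 × 10⁴ cells/well (200 μL) and grown 48 h at 37 °C, humidified CO2 atmosphere. Counted with Coulter counter. IC50 = concentration reducing viable cells by 50%. Means of at least two or three independent experiments.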

MT4 = assay: Compound was tested for the inhibition of human T-lymphoblast MT-4 cell proliferation
In short: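 MT-4 cells grown in RPMI-1640 with 10% fetal calf serum, 2 mM L-glutamine, 0.075% NaHCO3. Seeded at 6.25 × 10⁴ cells/well with varying compound concentrations and cultured 120 h at 37 °C, humidified CO2 atmosphere. Viable cells counted by trypan blue staining under microscope. IC50 = concentration reducing viable cell number by 50%. Means of at least two or three independent experiments.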

MOLT-4F = assay: Compound was tested for the inhibition of human T-lymphoblast Molt/4F cell proliferation
In short: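 Molt/4F cells in RPMI-1640 with 10% fetal calf serum, 2 mM L-glutamine, 0.075% NaHCO3. Plated at 6.25 × 10⁴ cells/well across varying compound concentrations and grown 72 h at 37 °C, humidified CO2 atmosphere. Cells counted with Coulter counter. IC50 = concentration reducing viable cell number by 50%. Means of at least two or three independent experiments.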

With C#Cc1nc2c(N)ncnc2n1[C@@H]1O[C@H](CO)[C@@H](O)[C@H]1O the IC50 (FM3A) was 27 µM, the IC50 (L1210) was 54 µM and the IC50 (MT4) was 22 µM. For the same molecule, the IC50 (MOLT-4F) was 25 µM.

For C#Cc1cc(=O)[nH]c(=O)n1C1O[C@H](CO)[C@@H](O)[C@H]1O (stereo partly specified), the IC50 (FM3A) was > 372 µM, the IC50 (L1210) was > 372 µM and the IC50 (MT4) was 286 µM. The IC50 (MOLT-4F) was > 372 µM.

Molecule C=Cc1cc(=O)[nH]c(=O)n1C1O[C@H](CO)[C@@H](O)[C@H]1O (stereo partly specified) has an IC50 (FM3A) of 24 µM, an IC50 (L1210) of 21 µM and an IC50 (MT4) of 11 µM. The IC50 (MOLT-4F) was 14 µM.

For C=Cc1nc2c(N)ncnc2n1[C@@H]1O[C@H](CO)[C@@H](O)[C@H]1O, the IC50 (FM3A) was 145 µM, the IC50 (L1210) was 190 µM and the IC50 (MT4) was 15 µM. For the same molecule, the IC50 (MOLT-4F) was 6.5 µM.
